Measured values taken from ChEMBL document CHEMBL4145481, “Synthesis and biological evaluation of novel bavachinin analogs as anticancer agents” (Eur J Med Chem, 2018).
pEC50, pIC50: −log10 of the molar value.

Key:
A549 [1] = test: Cytotoxicity against human A549 cells assessed as growth inhibition at 50 uM after 48 hrs by SRB assay relative to control; assay type: functional; details: A549, 48 h, read-out: GI
Summary of the method: (§1)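 SRB growth-inhibition run in RPMI-1640/10% FBS at 37°C, 5% CO₂. Cell lines were seeded (PC-3 7000, MCF-7 8000, A549 7500, HCT-116 7000/well) and attached 24 h. The treatment series included 50 μM, with 48 h exposure. Cells were cold-TCA fixed and stained with 0.4% SRB. Dye was solubilized in 10 mM Tris pH 10.4 and read at 540 nm against untreated control.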

PC-3 [2] = test: Cytotoxicity against human PC3 cells assessed as growth inhibition at 50 uM after 48 hrs by SRB assay relative to control; assay type: functional; details: PC-3, 48 h, read-out: GI; summary of the method: as §1
HCT-116 [3] = test: Cytotoxicity against human HCT116 cells assessed as growth inhibition at 50 uM after 48 hrs by SRB assay relative to control; assay type: functional; details: HCT-116, 48 h, read-out: GI; summary of the method: as §1
MCF7 [4] = test: Cytotoxicity against human MCF7 cells assessed as growth inhibition at 50 uM after 48 hrs by SRB assay relative to control; assay type: functional; details: MCF7, 48 h, read-out: GI; summary of the method: as §1
A549 [5] = test: Cytotoxicity against human A549 cells assessed as growth inhibition after 48 hrs by SRB assay; assay type: functional, cell-based; details: A549, 48 h
Summary of the method: (§2)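 Cells were grown in RPMI-1640 with 10% FBS and penicillin/streptomycin at 37°C, 5% CO₂. Seeding was PC-3 7000, MCF-7 8000, A549 7500 and HCT-116 7000 cells/well, with 24 h attachment. Cells were exposed to 1, 5, 10, 30 and 50 μM for 48 h, with a 5-fluorouracil reference. Cells were TCA-fixed (1 h, 4°C) and stained with 0.4% SRB. Bound dye was dissolved in 10 mM Tris pH 10.4 and read at 540 nm. IC50 came from the concentration-response.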

PC-3 [6] = test: Cytotoxicity against human PC3 cells assessed as growth inhibition after 48 hrs by SRB assay; assay type: functional, cell-based; details: PC-3, 48 h; summary of the method: as §2
HCT-116 [7] = test: Cytotoxicity against human HCT116 cells assessed as growth inhibition after 48 hrs by SRB assay; assay type: functional, cell-based; details: HCT-116, 48 h; summary of the method: as §2
MCF7 [8] = test: Cytotoxicity against human MCF7 cells assessed as growth inhibition after 48 hrs by SRB assay; assay type: functional, cell-based; details: MCF7, 48 h; summary of the method: as §2
[9] = target: T1, Peroxisome proliferator-activated receptor gamma (Mus musculus, UniProt P37238); test: Agonist activity at mouse PPARgamma expressed in 293T cells by dual luciferase reporter gene assay; assay type: cell-based
T1 sequence (P37238 whole entry): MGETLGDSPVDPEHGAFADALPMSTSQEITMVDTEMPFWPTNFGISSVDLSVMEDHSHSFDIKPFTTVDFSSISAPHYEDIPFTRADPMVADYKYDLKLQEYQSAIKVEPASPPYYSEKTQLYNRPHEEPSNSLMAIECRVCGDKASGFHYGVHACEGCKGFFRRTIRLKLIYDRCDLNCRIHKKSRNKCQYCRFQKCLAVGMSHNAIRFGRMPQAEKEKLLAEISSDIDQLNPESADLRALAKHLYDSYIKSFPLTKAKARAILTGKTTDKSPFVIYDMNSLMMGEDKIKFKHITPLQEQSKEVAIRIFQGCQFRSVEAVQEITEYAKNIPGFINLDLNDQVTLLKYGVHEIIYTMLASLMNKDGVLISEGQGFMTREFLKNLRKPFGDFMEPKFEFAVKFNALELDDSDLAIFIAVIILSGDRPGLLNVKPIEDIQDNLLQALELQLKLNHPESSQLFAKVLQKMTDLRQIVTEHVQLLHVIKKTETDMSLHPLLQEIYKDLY

pEC50 [9] | Compound | inhibition of growth at 50 µM (A549 [1]) [%] | inhibition of growth at 50 µM (PC-3 [2]) [%] | inhibition of growth at 50 µM (HCT-116 [3]) [%] | inhibition of growth at 50 µM (MCF7 [4]) [%] | pIC50 (A549 [5]) | pIC50 (PC-3 [6]) | pIC50 (HCT-116 [7]) | pIC50 (MCF7 [8])
– | COc1cc2c(cc1CC=C(C)C)C(=O)C[C@@H](c1ccc(Oc3ccccc3)cc1)O2 | 46 | 53 | 76 | 69 | – | – | – | –
– | CCCCOc1ccc([C@@H]2CC(=O)c3cc(CC=C(C)C)c(OC)cc3O2)cc1 | 37 | 48 | 60 | 57 | – | – | – | –
– | COc1cc2c(cc1CC=C(C)C)C(=O)C[C@@H](c1ccc(Oc3ccc(F)cc3)cc1)O2 | 27 | 19 | 29 | 37 | – | – | – | –
– | COc1ccc([C@@H]2C/C(=N/OCc3cn(-c4ccc(Cl)cc4C)nn3)c3cc(CC=C(C)C)c(OC)cc3O2)cc1 | 35 | 49 | 20 | 37 | – | – | – | –
– | CCOc1ccc([C@@H]2CC(=O)c3cc(CC=C(C)C)c(OC)cc3O2)cc1 | 37 | 60 | 65 | 57 | – | – | – | –
– | COc1ccc([C@@H]2C/C(=N/OCc3cn(-c4ccc(NC(=O)c5ccccc5)cc4)nn3)c3cc(CC=C(C)C)c(OC)cc3O2)cc1 | 31 | 22 | 8 | 4 | – | – | – | –
– | COc1ccc([C@@H]2C/C(=N/OCc3cn(-c4ccc(NC(C)=O)cc4)nn3)c3cc(CC=C(C)C)c(OC)cc3O2)cc1 | 19 | 2 | 6 | 0 | – | – | – | –
– | COc1cc2c(cc1CC=C(C)C)C(=O)C[C@@H](c1ccc(Oc3ccc(Br)cc3)cc1)O2 | 72 | 55 | 76 | 68 | – | – | – | –
– | COc1cc2c(cc1CCC(C)C)C(=O)C[C@@H](c1ccc(O)cc1)O2 | 75 | 78 | 77 | 81 | 4.52 | 4.44 | 4.46 | 4.46
– | COc1ccc([C@@H]2C/C(=N/OCc3cn(-c4ccc(C(=O)c5ccccc5)cc4)nn3)c3cc(CC=C(C)C)c(OC)cc3O2)cc1 | 34 | 40 | 52 | 41 | – | – | – | –
– | CCCOc1ccc([C@@H]2CC(=O)c3cc(CC=C(C)C)c(OC)cc3O2)cc1 | 43 | 54 | 63 | 60 | – | – | – | –
– | COc1ccc([C@@H]2C/C(=N/OCc3cn(-c4ccc(C#N)cc4)nn3)c3cc(CC=C(C)C)c(OC)cc3O2)cc1 | 42 | 50 | 50 | 40 | – | – | – | –
6.37 | COc1cc2c(cc1CC=C(C)C)C(=O)C[C@@H](c1ccc(OC(=O)c3ccc([N+](=O)[O-])cc3)cc1)O2 | – | – | – | – | – | – | – | –
– | COc1ccc([C@@H]2C/C(=N/OCc3cn(-c4cccnc4Cl)nn3)c3cc(CC=C(C)C)c(OC)cc3O2)cc1 | 58 | 44 | 47 | 35 | – | – | – | –
– | COc1cc2c(cc1CC=C(C)C)C(=O)C[C@@H](c1ccc(Oc3cccc([N+](=O)[O-])c3)cc1)O2 | 37 | 21 | 46 | 53 | – | – | – | –
